≈ marks a conversion by molar mass, not a printed value. Calls of active or inactive are those of the source. The rule behind the calls is not given here.
Columns and labels:
[1] = Aqueous solubility of the compound at pH 7; type: physicochemical
[2] = target: T1, Adenosine deaminase (Bos taurus, UniProt P56658); experiment: Activity of calf mucosal adenosine deaminase assessed as enzyme-mediated drug metabolism by liquid chromatographic analysis; type: ADME; details: cattle
T1 sequence (P56658 whole entry): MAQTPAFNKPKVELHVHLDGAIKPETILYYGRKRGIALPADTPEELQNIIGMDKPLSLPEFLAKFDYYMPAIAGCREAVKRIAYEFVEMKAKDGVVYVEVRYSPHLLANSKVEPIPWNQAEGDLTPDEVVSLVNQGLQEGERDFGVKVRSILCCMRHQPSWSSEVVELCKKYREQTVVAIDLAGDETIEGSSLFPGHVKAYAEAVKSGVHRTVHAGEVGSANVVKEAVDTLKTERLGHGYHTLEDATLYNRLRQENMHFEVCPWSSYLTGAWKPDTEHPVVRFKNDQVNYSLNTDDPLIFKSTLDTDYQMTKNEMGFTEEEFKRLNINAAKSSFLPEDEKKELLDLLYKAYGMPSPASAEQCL
How it was run: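 Drug exposed to the deaminase, with enzyme level also raised 10- and 100-fold. Reaction mixtures analysed by reverse-phase C18 LC (aqueous acetonitrile eluent, 254-nm UV detection) for unchanged substrate.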

[3] = system: Human alphaherpesvirus 1; experiment: Antiviral activity against Herpes simplex virus 1 assessed as plaque reduction at 1.75 x 10^-5 M by cell-based assay relative to control; type: functional
How it was run: (§1)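 HSV-1 plaque-reduction assay by the Hsiung–Melnick procedure. Challenge was 125-300 plaque-forming units. An ara-A control was run alongside each sample at the same molar concentration with an identical virus challenge. Data were confirmed by duplicate assay (±10%).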

[4] = system: Human alphaherpesvirus 1; experiment: Antiviral activity against Herpes simplex virus 1 assessed as plaque reduction at 0.54 x 10^-5 M by cell-based assay relative to vidarabine; type: functional; how it was run: as §1
[5] = system: Human alphaherpesvirus 1; experiment: Antiviral activity against Herpes simplex virus 1 assessed as plaque reduction at 1.75 x 10^-5 M by cell-based assay relative to vidarabine; type: functional; how it was run: as §1
[6] = system: Human alphaherpesvirus 1; experiment: Antiviral activity against Herpes simplex virus 1 assessed as plaque reduction at 1.67 x 10^-5 M by cell-based assay relative to control; type: functional; how it was run: as §1
[7] = system: Human alphaherpesvirus 1; experiment: Antiviral activity against Herpes simplex virus 1 assessed as plaque reduction at 1.67 x 10^-5 M by cell-based assay relative to vidarabine; type: functional; how it was run: as §1
[8] = system: Human alphaherpesvirus 1; experiment: Antiviral activity against Herpes simplex virus 1 assessed as plaque reduction at 0.18 x 10^-5 M by cell-based assay relative to control; type: functional; how it was run: as §1
[9] = system: Human alphaherpesvirus 1; experiment: Antiviral activity against Herpes simplex virus 1 assessed as plaque reduction at 0.18 x 10^-5 M by cell-based assay relative to vidarabine; type: functional; how it was run: as §1
[10] = system: Human alphaherpesvirus 2; experiment: Antiviral activity against Herpes simplex virus 2 Magill infected in guinea pig assessed as cured animal at 10% compound concentration treated intravaginally bid for 4 days measured on day 16 post-infection; type: functional, organism-based
How it was run: (§2)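 Animals were infected intravaginally with 1 × 10^2.82 PFU in 0.1 mL. Drug ointments were given intravaginally starting 4 h postinfection, then twice daily for 4 days, filling the vagina. Clinical signs were scored as animals positive/infected. Cure meant no symptoms, or symptoms healed by day 16 postinfection; it was reported as cured/infected.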

[11] = system: Human alphaherpesvirus 2; experiment: Antiviral activity against Herpes simplex virus 2 Magill infected in guinea pig assessed as prevention of inflammation at 10% compound concentration treated intravaginally bid for 4 days measured on day 16 post-infection; type: functional, organism-based; how it was run: as §2
[12] = system: Human alphaherpesvirus 2; experiment: Antiviral activity against Herpes simplex virus 2 Magill infected in guinea pig assessed as prevention of vesiculation of labia and vulva at 10% compound concentration treated intravaginally bid for 4 days measured on day 16 post-infection; type: functional, organism-based; how it was run: as §2
[13] = system: Human alphaherpesvirus 2; experiment: Antiviral activity against Herpes simplex virus 2 Magill infected in guinea pig assessed as prevention of vaginal discharge at 10% compound concentration treated intravaginally bid for 4 days measured on day 16 post-infection; type: functional, organism-based; how it was run: as §2
[14] = system: Human alphaherpesvirus 2; experiment: Antiviral activity against Herpes simplex virus 2 Magill infected in guinea pig assessed as prevention of paralysis at 10% compound concentration treated intravaginally bid for 4 days measured on day 16 post-infection; type: functional, organism-based; how it was run: as §2
[15] = system: Human alphaherpesvirus 2; experiment: Antiviral activity against Herpes simplex virus 2 Magill infected in guinea pig assessed as prevention of death at 10% compound concentration treated intravaginally bid for 4 days measured on day 16 post-infection; type: functional, organism-based; how it was run: as §2
[16] = system: Human alphaherpesvirus 1; experiment: Antiviral activity against Herpes simplex virus 1 assessed as plaque reduction at 1.76 x 10^-5 M by cell-based assay relative to control; type: functional; how it was run: as §1
[17] = system: Human alphaherpesvirus 1; experiment: Antiviral activity against Herpes simplex virus 1 assessed as plaque reduction at 1.76 x 10^-5 M by cell-based assay relative to vidarabine; type: functional; how it was run: as §1

Question: What does the source list for `CC(=O)OC[C@H]1O[C@@H](n2cnc3c(N)ncnc32)[C@@H](O)[C@@H]1OC(C)=O`?
Answer: solubility ([1]; aqueous, read-out: solubility): 4700 µg/mL (≈ 13.4 mM); Stability [2]: Stable; inhibition at 17.5 µM [3]: 81%; inhibition at 5.4 µM [4]: 79%; inhibition at 17.5 µM [5]: 87%

Question: For `CC(C)C(=O)OC[C@H]1O[C@@H](n2cnc3c(N)ncnc32)[C@@H](O)[C@@H]1OC(=O)C(C)C`, which solubility ([1]; aqueous, read-out: solubility) is on record?
Answer: 20 µg/mL (≈ 0.0491 mM)

Question: What about the Stability [2] of the same molecule?
Answer: Stable

Question: What about the inhibition at 17.5 µM [3] of the same molecule?
Answer: 0%

Question: And the inhibition at 17.5 µM [5]?
Answer: 90%

Question: For `CC(C)(C)C(=O)OC[C@H]1O[C@@H](n2cnc3c(N)ncnc32)[C@@H](O)[C@@H]1OC(=O)C(C)(C)C`, which solubility ([1]; aqueous, read-out: solubility) is on record?
Answer: < 10 µg/mL

Question: What about the Stability [2] of the same molecule?
Answer: Stable

Question: And the inhibition at 16.7 µM [6]?
Answer: 0%

Question: What about the inhibition at 16.7 µM [7] of the same molecule?
Answer: 100%

Question: With `CC(C)C(=O)O[C@H]1[C@H](O)[C@H](n2cnc3c(N)ncnc32)O[C@@H]1CO` as the molecule, how does the solubility ([1]; buffer) read?
Answer: soluble

Question: And the Stability [2]?
Answer: Unstable

Question: And the inhibition at 17.5 µM [3]?
Answer: 99%

Question: What about the inhibition at 1.8 µM [8] of the same molecule?
Answer: 26%

Question: What about the inhibition at 1.8 µM [9] of the same molecule?
Answer: 60%

Question: And the inhibition at 17.5 µM [5]?
Answer: 90%

Question: Which Activity [10] does the source give for `Nc1ncnc2c1ncn2[C@@H]1O[C@H](COP(=O)(O)O)[C@@H](O)[C@@H]1O` here?
Answer: Active

Question: And the Activity [11]?
Answer: Active

Question: And the Activity [12]?
Answer: Active

Question: And the Activity [13]?
Answer: Active

Question: And the Activity [14]?
Answer: Active

Question: What about the Activity [15] of the same molecule?
Answer: Active

Question: Which solubility ([1]; buffer) does the source give for `CCC(=O)O[C@H]1[C@H](O)[C@H](n2cnc3c(N)ncnc32)O[C@@H]1CO` here?
Answer: soluble

Question: And the Stability [2]?
Answer: Unstable

Question: What about the inhibition at 1.8 µM [8] of the same molecule?
Answer: 5%

Question: What about the inhibition at 17.6 µM [16] of the same molecule?
Answer: 80%

Question: What about the inhibition at 1.8 µM [9] of the same molecule?
Answer: 36%

Question: What about the inhibition at 17.6 µM [17] of the same molecule?
Answer: 87%

Question: With `CCC(=O)OC[C@H]1O[C@@H](n2cnc3c(N)ncnc32)[C@@H](O)[C@@H]1OC(=O)CC` as the molecule, how does the solubility ([1]; aqueous, read-out: solubility) read?
Answer: 2300 µg/mL (≈ 6.06 mM)

Question: What about the Stability [2] of the same molecule?
Answer: Stable

Question: What about the inhibition at 1.8 µM [8] of the same molecule?
Answer: 0%

Question: And the inhibition at 1.8 µM [9]?
Answer: 23%

Question: And the inhibition at 17.6 µM [17]?
Answer: 76%
